Results reported in ChEMBL document CHEMBL4680152, “Molecular design, synthesis, and biological evaluation of bisamide derivatives as cyclophilin A inhibitors for HCV treatment” (Eur J Med Chem, 2020).

Assays:
[1] = Selectivity index, ratio of CC50 for human Huh7.5 cells to EC50 for HCV genotype 2a JFH-1 infected in human Huh7.5 cells; type: toxicity, cell-based; details: read-out: Ratio CC50/EC50
Method in brief: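 This is the CC50/EC50 ratio. CC50 came from MTT viability of mock-infected Huh7.5 cells. EC50 came from Renilla luciferase in Huh7.5 cells infected with JFH1-Luc (MOI 0.004) and read 3 days post-infection, with 3-fold serial compound dilutions. Both were run in parallel, in triplicate.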

[2] = Antiviral activity against recombinant HCV genotype 2a JFH-1 infected in human Huh7.5 cells after 3 days by renilla luciferase reporter gene assay; type: functional, cell-based, Hepatitis C virus subtype 2a; details: Hepatitis C virus, JFH-1, Huh7.5, 72 h
Method in brief: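 Huh7.5 cells in DMEM with 10% FBS were infected with JFH1-Luc reporter virus at MOI 0.004 for 5 h at 37 °C while exposed to 3-fold serial dilutions of compound. On day 3 post-infection, the cells were lysed and Renilla luciferase activity was read. EC50 was calculated from the signal. Run in triplicate.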

[3] = Cytotoxicity against human Huh7.5 cells assessed as reduction in cell viability after 3 days by MTT assay; type: cell-based; details: time 3 day
Method in brief: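 Huh7.5 cells were mock-infected and then treated with increasing concentrations of compound (3-fold serial dilutions), in parallel with the antiviral plates. Viability was measured by MTT assay and CC50 was derived. Run in triplicate.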

[4] = molecular target: Peptidyl-prolyl cis-trans isomerase A (Homo sapiens, UniProt P62937); assay: Binding affinity to Cyclophilin A (unknown origin) by surface plasmon resonance analysis
Chain of Peptidyl-prolyl cis-trans isomerase A (P62937 whole entry): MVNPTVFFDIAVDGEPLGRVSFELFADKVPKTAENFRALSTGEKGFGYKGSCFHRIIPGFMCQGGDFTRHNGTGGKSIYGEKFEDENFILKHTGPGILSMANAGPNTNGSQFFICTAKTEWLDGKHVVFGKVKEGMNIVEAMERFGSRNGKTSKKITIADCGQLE
Method in brief: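 SPR was used. CypA was immobilized by EDC/NHS activation, diluted in 10 mM sodium acetate pH 6.0, then quenched with 1 M ethanolamine pH 8.5. A protein-free reference channel was used. Running buffer was PBS with 5% DMSO at 30 µL/min, with 3 min association and 4 min dissociation. Regeneration used 50 mM NaOH. KD came from kinetic fitting.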

SMILES | selectivity ratio [1] | EC50 [2] | CC50 at 72 h [3] | Kd [4]
COc1ccc(N(C(=O)Cc2c[nH]c3ccccc23)C(C(=O)NC2CCCCC2)c2cc(OC)c(OC)c(OC)c2)cc1OC (centres undefined) | 5.5 | 10.2 µM | 56.7 µM | –
COc1ccc(C(C(=O)NC2CCCCC2)N(C(=O)Cc2c[nH]c3ccccc23)c2ccccc2)c(OC)c1OC (centres undefined) | – | > 18.8 µM | 18.8 µM | –
COc1ccc(N(C(=O)Cc2c[nH]c3ccccc23)C(C(=O)NC2CCCCC2)c2cc(OC)c(OC)c(OC)c2)cc1 (centres undefined) | 9 | 5 µM | 44.8 µM | –
COc1cc(C(C(=O)NC(C)(C)C)N(C(=O)c2cc3ccccc3[nH]2)c2ccc(C(C)C)cc2)cc(OC)c1OC (centres undefined) | 6.2 | 5.9 µM | 36.7 µM | –
COc1cc(C(C(=O)NC2CCCCC2)N(C(=O)c2cc3ccccc3[nH]2)c2ccc(C(C)C)cc2)cc(OC)c1OC (centres undefined) | 9.7 | 2 µM | 19.4 µM | –
COc1cc(C(C(=O)NC2CCCCC2)N(C(=O)Cc2c[nH]c3ccccc23)c2cccc3ccccc23)cc(OC)c1OC (centres undefined) | 3.4 | 9.4 µM | 33.2 µM | –
COc1ccc(N(C(=O)Cc2c[nH]c3ccccc23)C(C(=O)NC2CCCCC2)c2ccc(OC)c(OC)c2)cc1 (centres undefined) | 8.6 | 3.8 µM | 32.7 µM | –
COc1ccc(C(C(=O)NC2CCCCC2)N(C(=O)Cc2c[nH]c3ccccc23)c2ccc(Br)cc2)c(OC)c1OC (centres undefined) | – | > 7.2 µM | 7.2 µM | –
COc1ccc(Cn2cc(CC(=O)N(c3ccccc3)C(C(=O)NC3CCCCC3)c3ccccc3)c3ccccc32)cc1 (centres undefined) | – | > 24.4 µM | 24.4 µM | –
COc1ccc(C(C(=O)NC2CCCCC2)N(C(=O)Cc2c[nH]c3ccccc23)c2ccc(OC)c(OC)c2)cc1OC (centres undefined) | 10.5 | 5.3 µM | 55.3 µM | –
COc1ccc(CCN(C(=O)Cc2c[nH]c3ccccc23)C(C(=O)NC2CCCCC2)c2cc(OC)c(OC)c(OC)c2)cc1OC (centres undefined) | > 18.9 | 5.3 µM | > 100 µM | 3.66 µM
COc1ccc(C(C(=O)NC2CCCCC2)N(C(=O)Cc2c[nH]c3ccccc23)c2ccc(C(C)C)cc2)c(OC)c1OC (centres undefined) | – | > 5.9 µM | 5.9 µM | –
COc1cc(C(C(=O)NC(C)(C)C)N(C(=O)Cc2c[nH]c3ccccc23)c2ccc(C(C)C)cc2)cc(OC)c1OC (centres undefined) | 2.3 | 6.3 µM | 13.9 µM | –
NC(=O)c1ncn([C@@H]2O[C@H](CO)[C@@H](O)[C@H]2O)n1 [RIBAVIRIN] | > 6.1 | > 100 µM | 16.3 µM | –
COc1cc(C(C(=O)NC2CCCCC2)N(C(=O)Cc2c[nH]c3ccccc23)c2ccc(C(C)C)cc2)cc(OC)c1OC (centres undefined) | > 19.2 | 5.2 µM | > 100 µM | –
COc1ccc(C(C(=O)NC2CCCCC2)N(C(=O)Cc2c[nH]c3ccccc23)C2CCCCC2)cc1OC (centres undefined) | – | > 14.6 µM | 14.6 µM | –
COc1ccc(C(C(=O)NC2CCCCC2)N(CC(OC)OC)C(=O)Cc2c[nH]c3ccccc23)cc1OC (centres undefined) | – | > 54.5 µM | 54.5 µM | –
COc1ccc(C(C(=O)NC2CCCCC2)N(C(=O)Cc2c[nH]c3ccccc23)c2ccc(C(C)C)cc2)cc1OC (centres undefined) | 3.5 | 2 µM | 6.9 µM | –
